Here are results for five compounds from ChEMBL document CHEMBL4002602, “Design, Synthesis of Novel, Potent, Selective, Orally Bioavailable Adenosine A2A Receptor Antagonists and Their Biological Evaluation” (J Med Chem, 2017).

SMILES strings stand for the structures. ≈ marks a conversion by molar mass, not a printed value.

One data set addresses T1, Adenosine receptor A1 (Homo sapiens, UniProt P30542).
T1 sequence (P30542 whole entry): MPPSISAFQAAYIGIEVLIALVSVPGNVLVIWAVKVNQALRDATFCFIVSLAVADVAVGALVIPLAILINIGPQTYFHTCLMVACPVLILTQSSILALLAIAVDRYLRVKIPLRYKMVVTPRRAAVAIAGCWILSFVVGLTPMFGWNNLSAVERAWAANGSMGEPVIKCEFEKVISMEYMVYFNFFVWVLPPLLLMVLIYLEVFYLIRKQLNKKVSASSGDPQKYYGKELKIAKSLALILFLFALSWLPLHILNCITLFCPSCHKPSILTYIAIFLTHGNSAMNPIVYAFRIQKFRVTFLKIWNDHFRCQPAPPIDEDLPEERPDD
The experiment in a line: Displacement of [3H]-DPCPX from human adenosine A1 receptor expressed in HEK293 cell membranes measured after 90 mins. The procedure, abridged: (§1)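 Competition binding on membranes from HEK-293 cells overexpressing human A1, A2A, A2B or A3, washed with ADA. Radioligands: [3H]-DPCPX 1 nM (A1), [3H]ZM241385 1 nM (A2A), [3H]-MRS-1754 1.6 nM (A2B), [3H]-HEMADO 2 nM (A3). Buffer was 50 mM Tris with EDTA and ADA; MgCl2 10 mM for A2A/A3; A2B at pH 6.5 with 5 mM MgCl2. Incubation 90 min at room temperature, then filtration. Nonspecific binding defined by NECA 100 μM. Ki values: mean of two experiments, triplicate points.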

The target of data set [1] is T2, hERG (KCNH2) (Homo sapiens, UniProt Q12809). The experiment in a line: Inhibition of [3H]-astemizole binding to human ERG at 10 uM after 2 hrs by liquid scintillation counting method relative to control. Particulars: probe [3H]-astemizole; call rule not given here.
A further data set has as its target Cytochrome P450 2C9 (Homo sapiens, UniProt P11712). The data set can be described thus: Inhibition of CYP2C9 in human liver microsomes at 5 to 25 uM using diclofenac as substrate preincubated for 5 mins with substrate followed by NADPH addition measured after 10 mins by LC-MS/MS analysis. The format is ADME. Particulars: microsomes, 10 min, 25 µM. On the technique in general: Liver microsomes are vesicles of endoplasmic reticulum, rich in cytochrome P450 enzymes.

A further data set has as its system Liver. The experiment in a line: Metabolic stability in rat liver microsomes assessed as metabolic rate at 1 uM preincubated for 5 mins followed by addition of NADPH measured after 3 to 30 mins by LC-MS/MS analysis. In kind it is ADME, microsome.
Data set [2] has as its target T3, Adenosine receptor A2b (Homo sapiens) (UniProt P29275).
T3 sequence (whole entry): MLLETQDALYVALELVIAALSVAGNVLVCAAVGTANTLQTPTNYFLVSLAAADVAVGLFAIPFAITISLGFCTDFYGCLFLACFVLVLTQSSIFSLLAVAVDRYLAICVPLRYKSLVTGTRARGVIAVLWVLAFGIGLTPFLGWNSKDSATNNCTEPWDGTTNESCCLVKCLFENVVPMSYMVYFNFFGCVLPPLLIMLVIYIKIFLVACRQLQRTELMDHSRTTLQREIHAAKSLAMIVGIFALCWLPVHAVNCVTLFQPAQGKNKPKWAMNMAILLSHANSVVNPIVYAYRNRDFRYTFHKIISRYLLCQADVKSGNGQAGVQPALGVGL
The data set can be described thus: Displacement of [3H]-MRS-1754 from human adenosine A2B receptor expressed in HEK293 cell membranes at 1 uM measured after 90 mins relative to control.

Another data set concerns the target Adenosine receptor A2a (Homo sapiens, UniProt P29274). The experiment in a line: Displacement of [3H]ZM241385 from human adenosine A2A receptor expressed in HEK293 cell membranes measured after 90 mins. The procedure, abridged:
as §1

Data set [3] in a line: Oral bioavailability in Wistar rat at 10 mg/kg administered via gavage by LC/MS/MS analysis. In kind it is ADME, organism-based. The conditions noted are these: in vivo. The procedure, abridged: (§2)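 Fasted male Wistar rats given 10 mg/kg PO as a suspension in 1% Tween 80, 0.5% w/v NaCMC. Serial plasma sampling (K2EDTA) at 0.25–24 h, acetonitrile precipitation, LC/MS/MS. Non-compartmental analysis per animal; bioavailability calculated against the 3 mg/kg IV group; mean of n=4.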

Another data set deals with T4, Cytochrome P450 1A2 (Homo sapiens, UniProt P05177).
T4 sequence (P05177 whole entry): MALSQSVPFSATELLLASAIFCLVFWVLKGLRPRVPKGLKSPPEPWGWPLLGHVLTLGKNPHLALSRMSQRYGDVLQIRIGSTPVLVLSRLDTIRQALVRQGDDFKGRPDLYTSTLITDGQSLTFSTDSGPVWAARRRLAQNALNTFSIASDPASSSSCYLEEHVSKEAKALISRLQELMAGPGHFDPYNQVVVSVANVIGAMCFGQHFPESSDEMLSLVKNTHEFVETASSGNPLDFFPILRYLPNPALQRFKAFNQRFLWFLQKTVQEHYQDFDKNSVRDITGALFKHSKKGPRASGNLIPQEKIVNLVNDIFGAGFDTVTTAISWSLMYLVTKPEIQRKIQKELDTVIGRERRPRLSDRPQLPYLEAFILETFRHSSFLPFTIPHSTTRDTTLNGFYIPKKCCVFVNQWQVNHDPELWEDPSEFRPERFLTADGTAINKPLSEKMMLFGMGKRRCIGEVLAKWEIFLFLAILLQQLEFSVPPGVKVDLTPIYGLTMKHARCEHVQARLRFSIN
The data set can be described thus: Inhibition of CYP1A2 in human liver microsomes at 5 to 25 uM using phenacetin as substrate preincubated for 5 mins with substrate followed by NADPH addition measured after 10 mins by LC-MS/MS analysis. In kind it is ADME. The conditions noted are these: microsomes, 10 min, 25 µM.

The nature of data set [4]: Tmax in Wistar rat at 10 mg/kg administered via oral gavage by LC/MS/MS analysis. In kind it is ADME, organism-based. The conditions noted are these: in vivo. The procedure, abridged: as §2
A further data set has as its target T5, Adenosine receptor A2b (Homo sapiens, UniProt P29275).
T5 sequence (P29275 whole entry): T3 sequence (whole entry)
The data set can be described thus: Displacement of [3H]-MRS-1754 from human adenosine A2B receptor expressed in HEK293 cell membranes measured after 90 mins.

The next data set deals with Cytochrome P450 3A (Homo sapiens, UniProt P08684+P20815+Q9HB55+P24462). The experiment in a line: Inhibition of CYP3A in human liver microsomes at 5 to 25 uM using testosterone as substrate preincubated for 5 mins with substrate followed by NADPH addition measured after 10 mins by LC-MS/MS analysis. The conditions noted are these: microsomes, 10 min, 25 µM. The format is ADME.

Data set [5] has as its target T6, Adenosine receptor A3 (Homo sapiens) (UniProt P0DMS8).
T6 sequence (whole entry): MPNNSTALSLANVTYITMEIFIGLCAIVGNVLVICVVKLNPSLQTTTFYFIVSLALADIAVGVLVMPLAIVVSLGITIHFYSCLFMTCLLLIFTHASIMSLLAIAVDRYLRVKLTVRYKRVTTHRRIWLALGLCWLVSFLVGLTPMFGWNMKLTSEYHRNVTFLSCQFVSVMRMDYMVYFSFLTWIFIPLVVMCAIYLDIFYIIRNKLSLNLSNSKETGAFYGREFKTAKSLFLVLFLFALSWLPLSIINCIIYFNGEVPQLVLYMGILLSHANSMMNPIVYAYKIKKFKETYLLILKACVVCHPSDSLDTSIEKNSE
The data set can be described thus: Displacement of [3H]-HEMADO from human adenosine A3 receptor expressed in HEK293 cell membranes at 1 uM measured after 90 mins relative to control. In general terms: Loss of bound radioactivity is the signal in a displacement assay; it reports binding, not function.

Data set [6] can be described thus: Equilibrium aqueous solubility of the compound at pH 4 after 4 hrs. In kind it is physicochemical. The conditions noted are these: aqueous medium.
For data set [7], the target named is T2, hERG (KCNH2). The data set can be described thus: Inhibition of [3H]-astemizole binding to human ERG at 30 uM after 2 hrs by liquid scintillation counting method relative to control. Particulars: probe [3H]-astemizole.

Sequence of Adenosine receptor A2a (P29274 whole entry): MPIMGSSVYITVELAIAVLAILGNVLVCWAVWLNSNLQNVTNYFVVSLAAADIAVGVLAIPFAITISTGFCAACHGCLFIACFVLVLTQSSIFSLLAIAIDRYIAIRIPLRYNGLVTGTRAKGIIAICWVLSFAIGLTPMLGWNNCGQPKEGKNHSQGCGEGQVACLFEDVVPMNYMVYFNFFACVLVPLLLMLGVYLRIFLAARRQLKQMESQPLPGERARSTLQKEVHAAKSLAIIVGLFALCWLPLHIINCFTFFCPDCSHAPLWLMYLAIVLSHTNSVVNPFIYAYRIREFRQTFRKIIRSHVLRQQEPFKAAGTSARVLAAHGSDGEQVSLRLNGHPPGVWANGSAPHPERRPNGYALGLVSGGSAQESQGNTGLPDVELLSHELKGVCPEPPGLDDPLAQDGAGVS
Sequence of Cytochrome P450 2C9 (P11712 whole entry): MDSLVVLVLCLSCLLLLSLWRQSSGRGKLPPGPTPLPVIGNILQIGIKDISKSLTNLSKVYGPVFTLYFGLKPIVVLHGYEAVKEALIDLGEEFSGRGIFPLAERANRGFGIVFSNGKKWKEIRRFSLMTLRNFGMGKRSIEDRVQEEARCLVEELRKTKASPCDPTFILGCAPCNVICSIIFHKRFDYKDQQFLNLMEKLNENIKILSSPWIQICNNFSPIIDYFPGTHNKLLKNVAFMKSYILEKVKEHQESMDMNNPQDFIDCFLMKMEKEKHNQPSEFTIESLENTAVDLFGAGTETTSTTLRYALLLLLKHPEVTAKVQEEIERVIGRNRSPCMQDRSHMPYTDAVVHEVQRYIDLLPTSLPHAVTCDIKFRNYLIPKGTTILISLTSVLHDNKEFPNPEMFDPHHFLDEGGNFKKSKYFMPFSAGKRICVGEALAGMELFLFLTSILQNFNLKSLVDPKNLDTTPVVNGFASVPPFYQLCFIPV
T2 sequence (Q12809 whole entry): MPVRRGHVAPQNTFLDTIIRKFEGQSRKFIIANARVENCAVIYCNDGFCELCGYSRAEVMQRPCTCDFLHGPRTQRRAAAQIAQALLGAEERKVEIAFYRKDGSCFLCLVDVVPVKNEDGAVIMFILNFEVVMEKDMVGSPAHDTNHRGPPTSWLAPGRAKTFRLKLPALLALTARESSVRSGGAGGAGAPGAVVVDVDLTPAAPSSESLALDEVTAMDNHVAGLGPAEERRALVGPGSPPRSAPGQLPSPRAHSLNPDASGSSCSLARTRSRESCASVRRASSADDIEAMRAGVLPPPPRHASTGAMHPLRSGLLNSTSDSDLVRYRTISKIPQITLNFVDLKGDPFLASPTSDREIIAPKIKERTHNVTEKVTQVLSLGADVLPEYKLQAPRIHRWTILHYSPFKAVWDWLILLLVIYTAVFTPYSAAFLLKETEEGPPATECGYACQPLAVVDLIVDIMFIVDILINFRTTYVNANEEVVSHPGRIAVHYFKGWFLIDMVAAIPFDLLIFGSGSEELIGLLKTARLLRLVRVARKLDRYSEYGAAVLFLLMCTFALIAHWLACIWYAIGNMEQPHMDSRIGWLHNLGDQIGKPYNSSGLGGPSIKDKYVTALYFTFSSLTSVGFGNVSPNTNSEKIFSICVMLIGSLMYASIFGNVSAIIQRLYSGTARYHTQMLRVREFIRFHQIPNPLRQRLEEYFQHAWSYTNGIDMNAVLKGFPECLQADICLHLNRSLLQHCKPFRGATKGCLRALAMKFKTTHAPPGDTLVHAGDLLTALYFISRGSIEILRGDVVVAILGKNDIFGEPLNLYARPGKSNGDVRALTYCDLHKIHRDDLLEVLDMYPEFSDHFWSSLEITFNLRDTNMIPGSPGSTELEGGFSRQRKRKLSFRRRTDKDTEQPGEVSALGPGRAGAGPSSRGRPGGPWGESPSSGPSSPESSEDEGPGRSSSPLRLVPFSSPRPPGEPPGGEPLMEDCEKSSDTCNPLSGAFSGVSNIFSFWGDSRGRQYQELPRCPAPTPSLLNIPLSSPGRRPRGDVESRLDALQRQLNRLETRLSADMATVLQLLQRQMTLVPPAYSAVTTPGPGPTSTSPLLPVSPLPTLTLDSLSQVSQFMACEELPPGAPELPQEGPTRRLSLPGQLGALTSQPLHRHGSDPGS

By Ki is commonly meant the equilibrium dissociation constant of an inhibitor or competing ligand from its target. Low values mean a stronger hold on the target, high ones a looser hold on the target. By inhibition is commonly meant the share of the control response that was lost under treatment. Read a high inhibition as a strong effect. As usually defined, the bioavailability is the share of a dose that reaches the circulation, judged against a reference dose that is usually intravenous. A higher bioavailability goes with good availability. What is called Tmax is the time at which the peak concentration occurs. A word on the thermodynamic solubility: it is the concentration in solution at equilibrium with solid. For `COc1ccc(N2CCOCC2)c2sc(NC(=O)C(C)(C)Oc3ccc(F)c(F)c3)nc12`, the Ki on Adenosine receptor A1 was 1100 nM; on Adenosine receptor A2a, 6.4 nM; on Adenosine receptor A2b, 5000 nM. Moreover, the inhibition at 2 h, 10 µM on hERG (KCNH2) [1] is less than 5%. In addition, the “inhibition (INH)” value against Cytochrome P450 2C9, against Cytochrome P450 1A2 and at Cytochrome P450 3A was “Not Active” in each case. Besides, the Drug metabolism in the data set with Liver turned out to be 0.09 nmol/min/mg. The inhibition was 34% in data set [2] and 28% in [5]. This compound also returned a bioavailability in [3] of 17%. In addition, the Tmax in [4] came to 30 min. This compound also came in with a solubility (thermodynamic) at 4 h in data set [6] of less than 6 µM.

As for `COc1ccc(N2CCOCC2)c2sc(NC(=O)C(C)(C)Oc3ccc(F)cc3)nc12`, the inhibition constant Ki on Adenosine receptor A1 amounted to 5000 nM; on Adenosine receptor A2a, 13 nM; at Adenosine receptor A2b, 10000 nM. Moreover, the inhibition at 2 h, 10 µM at hERG (KCNH2) [1] was less than 5%. Further, the “inhibition (INH)” value against Cytochrome P450 2C9, at Cytochrome P450 1A2 and on Cytochrome P450 3A was “Not Active” throughout. For the same compound, in the data set with Liver, the Drug metabolism turned out to be 0.04 nmol/min/mg. Besides, the inhibition in data set [2] was found to be 0%; in data set [5] it was 11%. For the same compound, in data set [3], the bioavailability was 6%. For the same compound, the time to peak (Tmax) in [4] was found to be 30 min. Moreover, in data set [6], the solubility (thermodynamic) at 4 h was less than 6 µM.

Take `COc1cnc(N2CCOCC2)c2sc(NC(=O)C(C)(C)Oc3ccc(F)cc3)nc12`: the Ki was 500 nM at Adenosine receptor A1, 3.4 nM at Adenosine receptor A2a and 1400 nM at Adenosine receptor A2b. The compound further displayed an inhibition at 2 h, 10 µM on hERG (KCNH2) [1] of less than 10%. The “inhibition (INH)” value against Cytochrome P450 2C9, at Cytochrome P450 1A2 and on Cytochrome P450 3A was “Not Active” throughout. Besides, the inhibition at 2 h, 30 µM on hERG (KCNH2) [7] was less than 10%. Moreover, the Drug metabolism in the data set on Liver was less than 0.04 nmol/min/mg. Also, the results for the inhibition in data set [2] and in [5] were 24% and 46%, respectively. The compound further showed a bioavailability in data set [3] of 21.7%. Moreover, in data set [4], the Tmax was 165 min. For the same compound, the thermodynamic solubility at 4 h in data set [6] is less than 6 µM.

As to `CCN(CC)C1CCC(C)(C(=O)Nc2nc3c(OC)ccc(N4CCOCC4)c3s2)CC1` (configuration not stated), the Ki worked out at 1200 nM at Adenosine receptor A1, 2.1 nM on Adenosine receptor A2a and 500 nM at Adenosine receptor A2b. This compound also displayed an inhibition at 2 h, 10 µM at hERG (KCNH2) [1] of 13%. The inhibition at 2 h, 30 µM at hERG (KCNH2) [7] was 18%. Besides, the Drug metabolism in the data set with Liver was found to be 0.01 nmol/min/mg. In addition, the bioavailability in data set [3] was found to be 61%. In data set [4], the Tmax is 37.8 min. This compound returned a thermodynamic solubility at 4 h in data set [6] of 1810 µM (≈ 832 µg/mL).

For the compound `COc1ccc(N2CCOCC2)c2sc(NC(=O)C3(C)CCC(C)(O)CC3)nc12` (configuration not stated), the Ki was determined as 2900 nM at Adenosine receptor A1, 8.6 nM at Adenosine receptor A2a and 500 nM on Adenosine receptor A2b. At hERG (KCNH2) [7], the inhibition at 2 h, 30 µM came to 26%. Moreover, the Drug metabolism in the data set on Liver is less than 0.04 nmol/min/mg. This compound also displayed a bioavailability in [3] of 63%. For the same compound, the Tmax in [4] turned out to be 30 min. Further, the solubility (thermodynamic) at 4 h in data set [6] came out at 111 µM (≈ 46.6 µg/mL).
